PABP FP inh: blocks human PABP binding to poly(A) RNA. inhibition, % at 35 µM. fluorescence polarization. AID 2014. 290,000 tested, 1% active;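 note: calls also rest on retests at 20 µM and on dose response follow-up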
Target sequence (P11940 whole entry, looked up): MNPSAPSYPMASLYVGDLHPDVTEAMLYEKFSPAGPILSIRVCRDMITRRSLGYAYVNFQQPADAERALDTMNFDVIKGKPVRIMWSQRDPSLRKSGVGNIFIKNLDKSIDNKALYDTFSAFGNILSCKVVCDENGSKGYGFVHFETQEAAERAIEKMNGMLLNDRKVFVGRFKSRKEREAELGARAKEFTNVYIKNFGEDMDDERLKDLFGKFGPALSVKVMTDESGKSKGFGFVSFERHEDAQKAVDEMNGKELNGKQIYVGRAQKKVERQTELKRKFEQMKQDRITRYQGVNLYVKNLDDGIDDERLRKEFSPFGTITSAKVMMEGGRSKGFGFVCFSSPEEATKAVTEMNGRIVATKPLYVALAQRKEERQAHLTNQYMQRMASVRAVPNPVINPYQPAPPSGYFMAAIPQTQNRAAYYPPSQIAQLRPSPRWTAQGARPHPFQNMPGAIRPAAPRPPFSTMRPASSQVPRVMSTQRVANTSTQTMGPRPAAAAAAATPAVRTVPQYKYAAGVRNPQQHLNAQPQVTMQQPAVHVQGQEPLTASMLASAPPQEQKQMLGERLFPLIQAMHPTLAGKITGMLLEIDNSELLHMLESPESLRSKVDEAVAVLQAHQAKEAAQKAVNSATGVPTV
MLLE-PAM2 inh: inhibitors of microRNA-mediated deadenylation, human PABP1 MLLE binding. GST-MLLE / FITC-PAM2 fluorescence polarization. inhibition, % at 20 µM. 360,000 tested, 0.36% active. AID 588489; in the data active = inhibition above about 35%, passing the limit was not always enough;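 note: plate controls were DMSO wells with GST-MLLE for no effect and wells lacking GST-MLLE protein for full effect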
eIF4H FP inh: inhibitors of RNA binding by human eIF4H; AID 2012; eIF4H fluorescence polarization binding assay; inhibition, % at 35 µM; Q15056; 290,000 tested, 0.94% active;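 note: calls also rest on retests at 20 µM and on dose response follow-up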
DNA FID counter-1: fluorescent intercalator displacement, NS3 helicase counter-screen; DNA fluorescent intercalator displacement, fluorescence; AID 1845; 290,000 tested, 0.17% active; inhibition, % at 7.9 µM; in the data active = inhibition above about 37%;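 note: 0% = vehicle and 100% = reference compound; higher means more ethidium bromide displaced from hairpin DNA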
HCV core dimer: blocks dimerization of HCV core protein; TR-FRET GST/Flag-core106 dimerization, 1536-well; inhibition, % at 5 µM; 300,000 tested, 0.33% active; AID 1899;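 active = inhibition above the mean of all tested compounds plus 3 SD, set per screening campaign, cut at about 45% in these data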
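Assay system – GST-tagged and Flag-tagged HCV core protein residues 1-106 · Quantity – core106 proteins, GST 13.5 nM and Flag 17 nM · Benchmarks – unlabelled core106 and no-GST-core106 wells · Read-out basis – percent inhibition of core106 dimerization signal · Detection – time-resolved FRET, ex 340 nm, em 617 and 671 nm · Schedule – 4 h at 22.5 °C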
NS3 helicase inh: inhibitors of Hepatitis C virus NS3 helicase. 290,000 tested, 0.56% active. NS3 helicase DNA unwinding, Cy5 molecular beacon fluorescence. inhibition, % at 10.9 µM;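 active = inhibition above the mean of all tested compounds plus 3 SD, set per campaign, cut at about 35% in these data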;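 note: 0% = DMSO wells and 100% = thioflavine S control wells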
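System: HCV NS3 helicase fragment; control set: DMSO and thioflavine S; technique: Cy5 fluorescence at 0 and 60 min, beacon hairpin quenching; reagent: beacon DNA duplex substrate plus ATP; replicates: singlicate; schedule: 1 h reaction at 25 °C, ATP-initiated; medium: MOPS buffer pH 6.5 with MgCl2, DTT, Tween20, BSA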
NS3 helicase cf: HCV NS3 helicase inhibition, confirmation assay; AID 1943; 1,600 tested, 31% active; shares compounds with NS3 helicase inh; inhibition, % at 10.9 µM; NS3 helicase DNA unwinding, Cy5 molecular beacon fluorescence;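 active = inhibition above the mean of all tested compounds plus 3 SD, cutoff set per campaign, cut at about 36% in these data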
DNA FID counter-2: counter-screen for HCV NS3 helicase inhibitors: DNA intercalator displacement; shares compounds with NS3 helicase inh; DNA fluorescent intercalator displacement, fluorescence; inhibition, % at 7.9 µM; 1,600 tested, 4% active; in the data active = inhibition above about 37%;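 note: 0% = vehicle and 100% = reference compound; higher means more displacement of ethidium bromide from the DNA hairpin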
* hit, by the source's call; ? = inconclusive; . = no result given; + = active, no number. A selection: hits, their analogues and other compounds. The true share with any hit is near 2%. Unless noted, the rule behind the calls is not given here.

SMILES	PABP FP inh	MLLE-PAM2 inh	eIF4H FP inh	DNA FID counter-1	HCV core dimer	NS3 helicase inh	others
CCN(CC(=O)Nc1ccc2c(c1)OCCO2)C(=O)c1ccc(Cl)cc1Cl	.	-4	.	.	1	.
CCOC(=O)c1ccc(N2C(=O)c3n[nH]c(-c4ccco4)c3C2c2ccc([N+](=O)[O-])cc2)cc1 (centres undefined)	7	-9	72	-34	22	38*	NS3 helicase cf=20;DNA FID counter-2=-31
O=C(O)CCC(=O)c1ccc2c(c1)CCCC2	5	8	-6	-6	-4	-6
CN(CC(=O)Nc1cccc(F)c1)C(=O)c1ccccc1OCC(=O)Nc1cccc(C(F)(F)F)c1	.	-10	.	.	-4	.
CN(C)CCN(C(=O)CCS(=O)(=O)c1ccccc1)c1nc2c(F)cccc2s1	-5	8	-8	0	-10	4
Cc1cc(C)n2nc(C(=O)Nc3ccc(S(=O)(=O)N4CCCC4)cc3)nc2n1	-5	-1	-11	-8	0	-9
C=CCn1c(SCC(=O)Nc2c(C)cccc2C)nnc1-c1ccncc1	3	5	1	-6	1	0
COc1ncnc2c1ncn2CCCN(C)Cc1ccco1	.	8	.	.	.	.
O=C(N/N=C/c1ccccc1)c1ccc(NC(=O)c2ccc(F)cc2)cc1	-1	8	2	-20	-1	38*	NS3 helicase cf=-9;DNA FID counter-2=1
CCCCNC(=O)[C@H]1C[C@H]1[C@@H](O)[C@H](CO)NC(=O)[C@H](CC(C)C)NC(=O)OC(C)(C)C	0	-2	0	-26	-12	36*	NS3 helicase cf=5;DNA FID counter-2=-36
Cc1cc(-c2csc(NC(=O)c3ccc(=O)[nH]c3)n2)c(C)n1Cc1ccccc1	32	-53	?	-21	55*	74*	NS3 helicase cf=21;DNA FID counter-2=4
Cc1cc2cc(C(c3nnnn3Cc3ccccc3)N3CCc4ccccc43)c(=O)[nH]c2cc1C (centres undefined)	40	4	-4	-14	26	0
Cc1ccc(S(=O)(=O)/N=C2/NC(=O)/C(=C\c3ccco3)S2)cc1	54*	4	66*	-21	8	38*	NS3 helicase cf=67*;DNA FID counter-2=-3
CSc1nc(N)nc(SCC(=O)OC(C)C)c1C#N	6	-14	-4	4	-2	0
Cc1cc(/C=N/NC(=O)C(O)(c2ccccc2)c2ccccc2)c(C)n1-c1ccc(C(=O)O)cc1	2	-31	44	-21	10	39*	NS3 helicase cf=31;DNA FID counter-2=-24
O=S(=O)(O)c1nc2ccccc2n1Cc1ccccc1	0	-24	-11	4	6	9
CN(C)CC(=O)Nc1cc(C(F)(F)F)ccc1Cl	9	-3	-3	4	-1	4
CC1CCCN(C(=O)c2cccc(S(=O)(=O)Nc3cc(C(F)(F)F)ccc3Cl)c2)C1 (centres undefined)	14	-7	-6	-43	11	44*	NS3 helicase cf=57*;DNA FID counter-2=-39
CC(C)CC(=O)C1=C(O)C(=O)N(Cc2ccccc2)C1c1ccccc1 (centres undefined)	-2	7	-1	-22	-2	36*	NS3 helicase cf=-26;DNA FID counter-2=-12
Cc1c(C(=O)NNC(=S)Nc2ccc(S(N)(=O)=O)cc2)oc2ccccc12	6	17	18	-31	-21	38*	NS3 helicase cf=6;DNA FID counter-2=8
N/C(=N\OC(=O)c1ccc2c(c1)OCO2)c1cccc([N+](=O)[O-])c1	-2	5	2	2	-10	-4
COc1cc(OC)c2c(O)c3c(c(-c4c5c(c(O)c6c(OC)cc(OC)cc46)CO[C@@H](C)[C@H]5O)c2c1)[C@H](O)[C@H](C)OC3	15	-45	86	-31	54*	36*	NS3 helicase cf=69*;DNA FID counter-2=-20
COc1ccc(C(=O)NC(C)c2nnc(SCc3ccc(Cl)c(Cl)c3)n2C)cc1 (centres undefined)	40	-100	12	-8	-1	-7
Cc1ccc(CNC(=O)C2CCN(S(=O)(=O)c3c(C)noc3/C=C/c3ccco3)CC2)cc1	-8	-27	15	-25	36	63*	NS3 helicase cf=-13;DNA FID counter-2=-3
COc1ccc(-c2cc(C(=O)Nc3ccc(O)cc3)c3ccccc3n2)cc1OC	1	-5	-10	-16	-1	45*	NS3 helicase cf=-4;DNA FID counter-2=-24
SMILES	PABP FP inh	MLLE-PAM2 inh	eIF4H FP inh	DNA FID counter-1	HCV core dimer	NS3 helicase inh	others
CCCc1cc(=O)oc2cc(C)cc(OC(C)C(=O)NCC3CCC(C(=O)O)CC3)c12 (centres undefined)	-10	-8	-7	-35	-5	38*	NS3 helicase cf=-19;DNA FID counter-2=-12
O=C(O)C(Cc1ccccc1)Nc1ccc([N+](=O)[O-])cc1[N+](=O)[O-] (centres undefined)	5	-1	3	1	21	38*	NS3 helicase cf=-23;DNA FID counter-2=4
O=C(/C=C/c1ccc(-c2ccccc2)o1)c1ccccc1	2	9	49	-27	25	47*	NS3 helicase cf=-19;DNA FID counter-2=1
COCCNC(=O)C1(C)CCN(C(=O)c2oc3ccccc3c2C)C1 (centres undefined)	.	8	.	.	.	.
Oc1c(Br)cc(/C=N/n2c(-c3ccccc3)n[nH]c2=S)c(Br)c1O	90*	.	85*	-19	6	39*	NS3 helicase cf=65*;DNA FID counter-2=22
O=C(O)CN1C(=O)/C(=C\C(Br)=C\c2ccccc2)SC1=S	33	23	11	-6	6	38*	NS3 helicase cf=72*;DNA FID counter-2=22
COc1ccc(CCNC(=O)C(=O)NCC2OCCN2S(=O)(=O)c2ccccc2)cc1 (centres undefined)	-2	1	12	-27	14	37*	NS3 helicase cf=-12;DNA FID counter-2=-47
Cc1cc(C)cc(NCc2cc(=O)oc3cc(-c4ccccc4)c(O)cc23)c1	-7	6	1	2	10	0
COc1cc(NC(=O)C2=COCCO2)c(OC)cc1Cl	.	-5	.	.	-2	.
CCOC(=O)C1=C(O)/C(=C/c2ccc(OCC(=O)O)c(OC)c2)SC1=Nc1ccc(OC)cc1	0	10	2	-24	2	36*	NS3 helicase cf=42*;DNA FID counter-2=-16
COc1ccc(/C=N\NC(=O)c2ccccc2)cc1COc1ccc(F)cc1	-3	4	-5	-32	2	46*	NS3 helicase cf=-12;DNA FID counter-2=-35
O=C(Nc1ccc(Oc2ccc(Cl)cc2)c(Cl)c1)c1cc(I)cc(I)c1O	73	-25	20	17	21	47*	NS3 helicase cf=84*;DNA FID counter-2=33
COC(=O)c1c(NC(=O)CSc2nc3ccccc3c(=O)n2-c2ccccc2)sc(C)c1C	-8	4	-4	-20	28	48*	NS3 helicase cf=10;DNA FID counter-2=-20
Cc1csc(SCC(=O)c2cc(C)n(Cc3cccs3)c2C)n1	-6	24	6	-30	9	-4
O=C(NCCN1CCN(Cc2ccccc2)CC1)c1ccc(CS(=O)(=O)c2ccc(Br)cc2)o1	.	1	.	14	0	-9
NNc1nc2c(-c3cccc(C(F)(F)F)c3)nnn2c2ccccc12	5	-103	76	3	.	43*	NS3 helicase cf=0;DNA FID counter-2=17
O=C(Cc1cc(=O)[nH][nH]1)N/N=C/C=C/c1ccccc1	-9	-4	21	-25	21	40*	NS3 helicase cf=12;DNA FID counter-2=-22
CC(C)C/C(O)=C/c1nc2cc(Cl)ccc2oc1=O	+	13	79*	-8	-16	38*	NS3 helicase cf=-1;DNA FID counter-2=12
CCOC(=O)c1c(-c2ccc(C)cc2)csc1NC(=O)C1CC=CCC1C(=O)O (centres undefined)	-15	18	6	-7	18	43*	NS3 helicase cf=74*;DNA FID counter-2=-16
COc1ccc(CCNC(=O)COC(=O)/C=C/c2cc(OC)c(OC)c(OC)c2)cc1OC	-10	-7	6	-35	-3	43*	NS3 helicase cf=-15;DNA FID counter-2=-41
CCCSc1cc(NCCOC(=O)CCC)c([N+](=O)[O-])c2nonc12	1	-6	-8	7	4	-3
